Results taken from ChEMBL document CHEMBL3233004, “Analogue-based design, synthesis and biological evaluation of 3-substituted-(methylenehydrazono)indolin-2-ones as anticancer agents” (Eur J Med Chem, 2014).

Columns and labels:
[1] = system: MCF7; test: Cytotoxicity against human MCF7 cells assessed as surviving fraction after 48 hrs by SRB assay; assay type: functional, cell-based; conditions: MCF7, 48 h
How it was run: (§1)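 MCF-7 cells (ATCC) grown in DMEM with 10% heat-inactivated fetal calf serum. Seeded at 10⁴ cells/well and left 24 h to attach. Compounds dissolved in DMSO and diluted with saline, then given to the monolayer for 48 h at 37 °C under 5% CO₂. Cells fixed, stained 30 min with 0.4% SRB in 1% acetic acid, washed four times with 1% acetic acid, and bound dye recovered in Tris-EDTA. Colour read on an ELISA reader.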

[2] = system: MCF7; test: Cytotoxicity against human MCF7 cells assessed as surviving fraction at 100 uM after 48 hrs by SRB assay relative to control; assay type: functional; how it was run: as §1
[3] = system: MCF7; test: Cytotoxicity against human MCF7 cells assessed as surviving fraction at 25 uM after 48 hrs by SRB assay relative to control; assay type: functional; how it was run: as §1
[4] = system: MCF7; test: Cytotoxicity against human MCF7 cells assessed as surviving fraction at 10 uM after 48 hrs by SRB assay relative to control; assay type: functional; how it was run: as §1
[5] = system: MCF7; test: Cytotoxicity against human MCF7 cells assessed as surviving fraction at 50 uM after 48 hrs by SRB assay relative to control; assay type: functional; how it was run: as §1

COc1cccc2c1C(=O)c1c(O)c3c(c(O)c1C2=O)C[C@@](O)(C(=O)CO)C[C@@H]3O[C@H]1C[C@H](N)[C@H](O)[C@H](C)O1 [DOXORUBICIN]
IC50 [1]: 6.1 µM | Ratio [2]: 0.125 | Ratio [3]: 0.158 | Ratio [4]: 0.257 | Ratio [5]: 0.098

O=C1Nc2ccc(F)cc2/C1=N/N=C/c1ccc[nH]1
IC50 [1]: 10.8 µM | Ratio [2]: 0.528 | Ratio [3]: 0.274 | Ratio [4]: 0.671 | Ratio [5]: 0.456

O=C1Nc2ccccc2/C1=N/N=C/c1ccc[nH]1
IC50 [1]: 6.25 µM | Ratio [2]: 0.357 | Ratio [3]: 0.328 | Ratio [4]: 0.465 | Ratio [5]: 0.395

O=C1Nc2ccc(Cl)cc2/C1=N/N=C/c1cccs1
IC50 [1]: 15.3 µM | Ratio [2]: 0.194 | Ratio [3]: 0.31 | Ratio [4]: 0.619 | Ratio [5]: 0.204

Cc1ccc2c(c1)/C(=N/N=C/c1ccc[nH]1)C(=O)N2
IC50 [1]: 9.25 µM | Ratio [2]: 0.206 | Ratio [3]: 0.351 | Ratio [4]: 0.473 | Ratio [5]: 0.221

O=C1Nc2ccccc2/C1=N/N=C/c1cccs1
IC50 [1]: 8.25 µM | Ratio [2]: 0.546 | Ratio [3]: 0.602 | Ratio [4]: 0.352 | Ratio [5]: 0.522

O=C1Nc2ccc(Cl)cc2/C1=N/N=C/c1ccc[nH]1
IC50 [1]: 11.8 µM | Ratio [2]: 0.259 | Ratio [3]: 0.392 | Ratio [4]: 0.51 | Ratio [5]: 0.238

O=C1Nc2ccc(F)cc2/C1=N/N=C/c1cccs1
IC50 [1]: 25.8 µM | Ratio [2]: 0.308 | Ratio [3]: 0.505 | Ratio [4]: 0.616 | Ratio [5]: 0.331

O=C1Nc2ccc(Cl)cc2/C1=N/N=C/c1ccco1
IC50 [1]: 7.75 µM | Ratio [2]: 0.231 | Ratio [3]: 0.274 | Ratio [4]: 0.384 | Ratio [5]: 0.259

Cc1ccc2c(c1)/C(=N/N=C/c1ccco1)C(=O)N2
IC50 [1]: 8.75 µM | Ratio [2]: 0.102 | Ratio [3]: 0.213 | Ratio [4]: 0.436 | Ratio [5]: 0.195

O=C1Nc2ccccc2/C1=N/N=C/c1ccco1
IC50 [1]: 15.8 µM | Ratio [2]: 0.333 | Ratio [3]: 0.306 | Ratio [4]: 0.637 | Ratio [5]: 0.158

Cc1ccc2c(c1)/C(=N/N=C/c1cccs1)C(=O)N2
IC50 [1]: 6.75 µM | Ratio [2]: 0.137 | Ratio [3]: 0.132 | Ratio [4]: 0.227 | Ratio [5]: 0.099

O=C1Nc2ccc(F)cc2/C1=N/N=C/c1ccco1
IC50 [1]: 20.3 µM | Ratio [2]: 0.257 | Ratio [3]: 0.429 | Ratio [4]: 0.667 | Ratio [5]: 0.335
